From paper PMC11408085 (Biochemistry, 2024)
Read-outs that look alike come from different tables or passages of the source.

Key:
[1] = biological target: T1, IYD from Haliscomenobacter hydrossis (Haliscomenobacter hydrossis, UniProt F4KU78); assay: biochemical; type: binding
T1 sequence (F4KU78 1-222): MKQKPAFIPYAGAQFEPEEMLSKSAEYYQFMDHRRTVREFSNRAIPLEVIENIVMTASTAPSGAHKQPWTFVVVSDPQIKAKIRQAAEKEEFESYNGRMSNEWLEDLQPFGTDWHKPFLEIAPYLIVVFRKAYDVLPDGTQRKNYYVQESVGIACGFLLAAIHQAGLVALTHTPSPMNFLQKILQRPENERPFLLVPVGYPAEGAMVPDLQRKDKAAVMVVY

[2] = biological target: T1, IYD from Haliscomenobacter hydrossis; conditions: for fold increase in t1/2: O2N ligands, relative to IYD without ligand; for protection of IYD against trypsin: fluorinated ligands, saturating concentration; for fold change in t1/2: relative to IYD without ligand (10 min)
[3] = biological target: T1, IYD from Haliscomenobacter hydrossis; type: biochemical; conditions: equimolar concentrations of substrate, anaerobic
[4] = biological target: T2, trypsin from bovine pancreas (Bos taurus, UniProt P00760); assay: Potential inhibition of trypsin by ligands of IYD; type: biochemical; conditions: DL-BAPNA as substrate; for inhibition of trypsin: ligand at concentration saturating IYD
T2 sequence (P00760 24-246): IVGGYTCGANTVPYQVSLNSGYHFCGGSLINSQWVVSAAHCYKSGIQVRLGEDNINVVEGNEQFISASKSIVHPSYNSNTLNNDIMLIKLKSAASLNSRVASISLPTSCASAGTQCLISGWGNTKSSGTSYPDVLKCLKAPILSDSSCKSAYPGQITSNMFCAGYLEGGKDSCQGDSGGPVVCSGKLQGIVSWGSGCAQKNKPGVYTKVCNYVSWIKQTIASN
In short: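 4-Nitroaniline formation read at 405 nm (ε = 9920 M⁻¹cm⁻¹) every 15 s for 5 min. Rate taken by linear regression over the first 2 min. Repeated independently twice.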

[5] = biological target: T1, IYD from Haliscomenobacter hydrossis; assay: Redox titration of IYD in the presence of substrate analogues; conditions: for two-electron potential of IYD: in presence of ligand, −200 mV in absence of ligands; for formation of FMNsq during reductive titration: saturating ligand, anaerobic, pH 7.4, 25 °C
[6] = biological target: T1, IYD from Haliscomenobacter hydrossis; assay: Catalytic deiodination; type: biochemical; conditions: for kcat (s^−1) × 10^−2 / Km: deiodination, 100 mM potassium phosphate pH 7.4, 25 °C
[7] = biological target: T3, E91K/K116E variant of IYD (Haliscomenobacter hydrossis, UniProt F4KU78, E91K/K116E); assay: Affinity of ligands to E91K/K116E variant of IYD; type: binding
[8] = biological target: T3, E91K/K116E variant of IYD; assay: Limited proteolysis of E91K/K116E variant of IYD by trypsin; conditions: relative to absence of ligands
[9] = biological target: T3, E91K/K116E variant of IYD; assay: Catalytic dehalogenation by E91K/K116E variant of IYD; type: biochemical
[10] = biological target: T1, IYD from Haliscomenobacter hydrossis; conditions: IYD with FMNox; ref Kozyryev et al.[26]; cited from earlier work
[11] = biological target: T1, IYD from Haliscomenobacter hydrossis; conditions: deiodination; ref Kozyryev et al.[26]; cited from earlier work
Catalytic deiodination [12] = substrate: N[C@H](Cc1ccc(O)c(I)c1)C(=O)O; assay: Catalytic deiodination; type: biochemical, Haliscomenobacter hydrossis; conditions: other: deiodination, 100 mM potassium phosphate pH 7.4, 25 °C
Catalytic deiodination [13] = substrate: O=C(O)[C@@H](O)Cc1ccc(O)c(I)c1; assay: Catalytic deiodination; type: biochemical, Haliscomenobacter hydrossis; conditions: other: deiodination, 100 mM potassium phosphate pH 7.4, 25 °C
[14] = IYD with FMNox, 110 mM potassium phosphate pH 7.4, 25 °C

## NCCc1ccc(O)c([N+](=O)[O-])c1 [O2N-tyramine]
[1]; IYD with FMNox
  weakening of binding relative to O2N-Tyr: 70 fold
[1]; [14]
  Kd: 280 ± 10 µM
[2]
  fold increase in t1/2: 2.7
[3]
  ability to oxidize reduced IYD (FMNhq): capable of oxidizing FMNhq to regenerate the initial FMNox spectrum

## NCCc1ccc(O)c(F)c1 [F-tyramine]
[1]; [14]
  Kd: 730 ± 140 µM
[2]
  protection of IYD against trypsin: protected IYD against trypsin
[4]
  inhibition of trypsin: inhibited trypsin
[5]
  two-electron potential of IYD: −225 mV
  formation of FMNsq during reductive titration: not detected

## NC(=O)[C@@H](N)Cc1ccc(O)c(F)c1 [F-tyrosinamide]
[1]; [14]
  Kd: 77 ± 3 µM
[2]
  protection of IYD against trypsin: protected IYD against trypsin
[5]
  two-electron potential of IYD: −236 mV
  formation of FMNsq during reductive titration: not detected

## NC(=O)[C@@H](N)Cc1ccc(O)c([N+](=O)[O-])c1 [O2N-tyrosinamide]
[1]; [14]
  Kd: 2.4 ± 0.1 µM
[2]
  fold increase in t1/2: 3.0
[3]
  ability to oxidize reduced IYD (FMNhq): capable of oxidizing FMNhq to regenerate the initial FMNox spectrum
[4]
  inhibition of trypsin: not the consequence of a general inhibition of trypsin

## O=C(O)[C@@H](O)Cc1ccc(O)c(I)c1 [I-HPLA, (S)-3-(4-hydroxy-3-iodophenyl)lactic acid]
[1]
  Kd: > 3000 µM

## O=C(O)CCc1ccc(O)c(I)c1 [I-HPPA, 3-(4-hydroxy-3-iodophenyl)propanoic acid]
[1]
  Kd: > 4000 µM
[1]; IYD with FMNox
  decrease in affinity relative to I-Tyr: at least 700 fold
[6]
  kcat (s^−1) × 10^−2: <9.3 × 10^−3^e s^−1 × 10^−2
[6]; set by detection limit of deiodinated product HPPA
  kcat as percentage of that for I-Tyr: ≤ 0.015%

## O=C(O)[C@@H](O)Cc1ccc(O)c([N+](=O)[O-])c1 [O2N-HPLA, (S)-3-(4-hydroxy-3-nitrophenyl)lactic acid]
[1]
  Kd: 180 ± 4 µM
[2]
  fold increase in t1/2: 2.1
[3]
  ability to oxidize reduced IYD (FMNhq): capable of oxidizing FMNhq to regenerate the initial FMNox spectrum
[4]; ligand at twice its Kd value
  inhibition of trypsin catalysis: no more than 25%

## N[C@H](Cc1ccc(O)c(I)c1)C(=O)O [D-I-Tyr, D-3-iodotyrosine]
[7]
  Kd: 200 ± 30 µM
[1]
  Kd: 270 ± 15 µM
[8]
  protection of variant from trypsin: over a twofold protection
[2]
  fold change in t1/2: 0.62
[9]
  catalytic dehalogenation: No catalytic dehalogenation could be detected
[4]
  inhibition of trypsin: mild inhibitor of trypsin

## NCCc1ccc(O)c(I)c1 [I-tyramine]
[1]; [14]
  Kd: 99 ± 10 µM
[6]
  decrease in kcat for dehalogenation relative to I-Tyr: more than 30 fold
  decrease in kcat/Km of dehalogenation relative to I-Tyr: more than 900 fold
  Km: 1470 ± 450 µM
  kcat (s^−1) × 10^−2: 1.8 ± 0.3 s^−1 × 10^−2
[2]
  fold change in t1/2: 2.7

## NC(=O)C(N)Cc1ccc(O)c(I)c1 (stereo not shown) [I-tyrosinamide]
[1]; [14]
  Kd: 7 ± 0.2 µM
[6]
  decrease in kcat for dehalogenation relative to I-Tyr: more than 30 fold
  decrease in kcat/Km of dehalogenation relative to I-Tyr: more than 900 fold
  Km: 2410 ± 410 µM
  kcat (s^−1) × 10^−2: 1.7 ± 0.2 s^−1 × 10^−2
[2]
  fold change in t1/2: 2.7

## N[C@@H](Cc1ccc(O)c(F)c1)C(=O)O [F-Tyr, L-3-fluorotyrosine, reference compound]
[1]
  Kd: 97 ± 3 µM
[1]; IYD with FMNox
  decrease in affinity relative to I-Tyr: more than 10 fold
[5]
  formation of FMNsq during reductive titration: consistent with the neutral form of FMNsq

## N[C@@H](Cc1ccc(O)c(I)c1)C(=O)O [I-Tyr, L-3-iodotyrosine, reference compound]
[10]
  Kd: 5.7 ± 0.4 µM
[7]
  Kd: 85 ± 14 µM
[8]
  protection of variant from trypsin: over a twofold protection
[2]
  fold change in t1/2: 2.2
[9]
  catalytic dehalogenation: No catalytic dehalogenation could be detected
[11]
  Km: 49 ± 10 µM
  kcat (s^−1) × 10^−2: 60 ± 0.5 s^−1 × 10^−2
[4]
  inhibition of trypsin: not due to general inhibition of trypsin

B1: IYD from Haliscomenobacter hydrossis (Haliscomenobacter hydrossis DSM 1100) (protein)
chain: MKQKPAFIPYAGAQFEPEEMLSKSAEYYQFMDHRRTVREFSNRAIPLEVIENIVMTASTAPSGAHKQPWTFVVVSDPQIKAKIRQAAEKEEFESYNGRMSNEWLEDLQPFGTDWHKPFLEIAPYLIVVFRKAYDVLPDGTQRKNYYVQESVGIACGFLLAAIHQAGLVALTHTPSPMNFLQKILQRPENERPFLLVPVGYPAEGAMVPDLQRKDKAAVMVVY
Catalytic deiodination [12]
  Km: 7900 ± 4000 µM
  kcat: 0.027 ± 0.01 s⁻¹
  kcat/Km: 3.4 ± 1 M⁻¹ s⁻¹
Catalytic deiodination [13]
  Km: 270 ± 30 µM
  kcat: 0.013 ± 0.001 s⁻¹
  kcat/Km: 47 ± 5 M⁻¹ s⁻¹
